# Measurements from ChEMBL document CHEMBL1134486, “Synthesis and biological evaluation of purine-containing butenolides” (J Med Chem, 2001).
# Assays:
# [1] = target: T1, Adenosine deaminase (Bos taurus, UniProt P56658); experiment: Rate of deamination in the presence of calf mucosal adenosine deaminase (ADA)
# T1 sequence (P56658 whole entry): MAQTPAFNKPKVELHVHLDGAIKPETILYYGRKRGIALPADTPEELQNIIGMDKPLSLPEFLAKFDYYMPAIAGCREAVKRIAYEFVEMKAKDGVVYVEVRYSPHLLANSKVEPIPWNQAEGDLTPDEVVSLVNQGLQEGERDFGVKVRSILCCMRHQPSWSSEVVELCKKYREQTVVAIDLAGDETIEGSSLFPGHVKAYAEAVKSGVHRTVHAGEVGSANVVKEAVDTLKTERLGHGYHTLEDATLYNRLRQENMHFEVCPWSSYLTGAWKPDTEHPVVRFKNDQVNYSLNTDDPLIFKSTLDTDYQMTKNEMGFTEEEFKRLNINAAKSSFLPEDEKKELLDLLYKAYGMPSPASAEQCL
# Procedure, shortened: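 Deamination rates followed with calf mucosal ADA (EC 3.5.4.4) in buffer solutions; Km and Vmax relative to adenosine as substrate; inhibition (Ki) assessed with adenosine as substrate.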
# [2] = test system: MCF7; experiment: Anticancer activity carried out in vitro against breast carcinoma MCF-7; format: functional, cell-based; conditions: Homo sapiens
# Procedure, shortened: (§1)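 Cells grown in DMEM with 10% FBS, 2.0 mM glutamine, penicillin/streptomycin, 5% CO2, 37 °C; exponential-phase cells (200 cells/mL) given compounds at various concentrations, counted at 24, 48, 72 h; IC50 for 50% proliferation inhibition at 72 h from dose-response curves of two independent experiments.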
# [3] = test system: HeLa; experiment: Ability to inhibit cytopathogenicity of herpes simplex type 1 virus (KOS) in HeLa cell culture; format: functional, cell-based; conditions: Homo sapiens
# Procedure, shortened: (§2)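 Inhibition of virus-induced cytopathogenicity measured in HeLa cell culture; IC50 derived by linear regression, mean of duplicate determinations.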
# [4] = test system: HeLa; experiment: Ability to inhibit cytopathogenicity of thymidine kinase-deficient (TK-) strain of Varicella zoster virus (YS/R) in HeLa cell culture; format: functional, cell-based; conditions: Homo sapiens; procedure, shortened: as §2
# [5] = test system: HeLa; experiment: Ability to inhibit cytopathogenicity of thymidine kinase-positive(TK+) strain of Varicella zoster virus (YS) in HeLa cell culture; format: functional, cell-based; conditions: Homo sapiens; procedure, shortened: as §2
# [6] = test system: HeLa; experiment: Concentration required to cause microscopically visible change or disruption in about 50% of cell sheet of HeLa cells; format: functional, cell-based, Homo sapiens
# Procedure, shortened: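 HeLa cells exposed to compounds at different concentrations; toxicity scored as morphological change, value is concentration causing microscopically visible change or disruption in about 50% of the cell sheet; mean of duplicate determinations.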
# [7] = test system: L1210; experiment: Anticancer activity carried out in vitro against murine leukemia L1210; format: functional, cell-based; conditions: Mus musculus; procedure, shortened: as §1
# [8] = test system: P388; experiment: Anticancer activity carried out in vitro against murine leukemia P388; format: functional, cell-based; conditions: Mus musculus; procedure, shortened: as §1
# [9] = Anticancer activity carried out in vitro against human T-lymphocyte CEM/0; format: functional; conditions: CCRF-CEM; procedure, shortened: as §1
# [10] = Anticancer activity carried out in vitro against human T-lymphocyte Molt4/C8; format: functional, cell-based; conditions: MOLT-4; procedure, shortened: as §1
# [11] = test system: HeLa; experiment: Ability to inhibit cytopathogenicity of herpes simplex type 2 virus (G) in HeLa cell culture; conditions: Homo sapiens
Compound,Ki [1] [µM],IC50 [2] [µM],IC50 [3] [µM],IC50 [4] [µM],IC50 [5] [µM],"IC50 ([6]; Homo sapiens, HeLa) [µM]",IC50 [7] [µM],IC50 [8] [µM],IC50 [9] [µM],IC50 [10] [µM],IC50 ([6]; hela) [µM],IC50 [11] [µM]
COC1=C(OC)C(O)(CCn2cnc3c(N)ncnc32)OC1=O (stereo not given),> 800,> 120,> 128,> 128,> 128,157,> 120,> 120,> 120,> 120,,
COC1=C(OC)/C(=C/Cn2cnc3c(Cl)ncnc32)OC1=O,,16.9,10.9,1.62,5.92,23.4,4.52,8.12,4.71,5.97,,
COC1=C(OCc2ccc([N+](=O)[O-])cc2)/C(=C\Cn2cnc3c(Cl)ncnc32)OC1=O,,15.4,9.83,1.03,4.4,19.3,5.81,6.49,3.98,7.35,,
COC1=C(OC)/C(=C/Cn2cnc3c(N)ncnc32)OC1=O,316,> 120,14.5,6.07,12.8,42.4,93.4,2.67,84.5,78.5,,
COC1=C(OCc2ccc([N+](=O)[O-])cc2)C(=O)O/C1=C/Cn1cnc2c(Cl)ncnc21,,14.2,7.24,0.89,6.32,20.2,6.03,7.42,5.04,6.16,,
COC1=C(OC)/C(=C/C(n2cnc3c(Cl)ncnc32)P(=O)(OC)OC)OC1=O (stereo not given),,90.1,13.2,5.03,10.2,28.1,16.2,14.3,96,12.5,,
O=C1O/C(=C/Cn2cnc3c(Cl)ncnc32)C(OCc2ccc([N+](=O)[O-])cc2)=C1OCc1ccc([N+](=O)[O-])cc1,,> 120,28.4,34.7,37.5,17,> 120,> 120,> 120,> 120,,
COC1=C(OC)C(O)(CCn2cnc3c(Cl)ncnc32)OC1=O (racemic),,> 120,> 128,> 128,> 128,149,> 120,> 120,> 120,> 120,,
COC1=C(OC)C(O)(CCn2cnc3c(Cl)ncnc32)OC1=O (stereo in doubt; (-)-4),,,,,,,,,,,132,
Nc1nc2c(ncn2COCCO)c(=O)[nH]1 [ACYCLOVIR],,,0.11,26.4,8.71,254,,,,,,0.19
Nc1ccn([C@@H]2O[C@H](CO)[C@@H](O)[C@@H]2O)c(=O)n1 [CYTARABINE],,1.03,,,,,0.17,0.14,0.78,0.65,,
